Results from ChEMBL document CHEMBL3526060, “Impact of hydrolysis-mediated clearance on the pharmacokinetics of novel anaplastic lymphoma kinase inhibitors” (Drug Metab Dispos, 2013).

Tests used:
Plasma [1] = assay: Drug metabolism in CD-1 mouse plasma assessed as maximum intrinsic clearance for hydrolysis metabolite formation by LC-MS/MS analysis; format: ADME, cell-free
Summary of the method: (§1)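 Mouse plasma depletion kinetics at 37 °C, substrate range 0.0023–5 µM, up to 3 h; samples quenched into acetonitrile/tolbutamide, LC-MS/MS. CLint per concentration from t1/2; apparent Vmax and Km fitted by nonlinear regression to Michaelis-Menten, formation rate simulated from fit; mean of two replicates.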

[2] = Plasma clearance in CD-1 mouse at 2 mg/kg, iv administered as single bolus dose by LC-MS/MS analysis; format: ADME, organism-based; set-up: dose 2 mg/kg, route intravenous
Summary of the method: (§2)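 Single 2 mg/kg IV bolus via lateral tail vein to male CD-1 mice. Mice euthanized at 0.083–24 h, 3 per time point (27 animals); cardiac-puncture blood into heparin on ice, plasma spun at 4 °C and immediately extracted with acetonitrile/0.1% formic acid plus IS, LC-MS/MS. Noncompartmental CL = Dose/AUC0–inf, t1/2 = 0.693/k, Vss from AUMC/AUC, MRT = Vss/CL.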

[3] = Ratio of drug level in blood to plasma in CD-1 mouse at 1 uM treated 20 mins after amide hydrolysis inhibitor DFP challenge measured after 1 hr by LC-MS/MS analysis; format: ADME; conditions: whole blood
Summary of the method: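 Fresh whole blood pre-incubated 20 min with 100 µM DFP, warmed to 37 °C, spiked to 1 µM, incubated 1 h, then plasma separated; reference plasma spiked at 1 µM. Extracted with 6 volumes acetonitrile/IS, LC-MS/MS; ratio = reference plasma peak area / treated plasma peak area.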

[4] = Drug metabolism in CD-1 mouse NADPH-fortified liver microsomes assessed as hydrolysis metabolite formation rate by LC-MS/MS analysis; format: ADME
Summary of the method: (§3)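 Mouse liver microsomes 0.25 mg/mL in 0.1 M phosphate pH 7.4, with or without 1 mM NADPH, substrate 0.0023–5 µM; sampling to 40 min into acetonitrile/IS, LC-MS/MS depletion. Hydrolysis Vmax/Km solved from no-NADPH incubations, then NADPH-dependent constants; metabolite formation rate simulated from fitted constants; duplicates.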

[5] = In vitro half life in CD-1 mouse plasma at 0.83 uM by LC-MS/MS analysis; format: ADME, cell-free
Summary of the method: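 Screening stability: compound at 0.83 µM in mouse plasma at 37 °C, up to 3 h; timed aliquots quenched into acetonitrile with tolbutamide IS, centrifuged, LC-MS/MS; half-life from depletion, CLint = (0.693/t1/2)/plasma concentration.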

[6] = Half life in CD-1 mouse at 2 mg/kg, iv administered as single bolus dose by LC-MS/MS analysis; format: ADME, organism-based; set-up: dose 2 mg/kg, route intravenous; conditions: in vivo; summary of the method: as §2
Plasma [7] = assay: Drug metabolism in CD-1 mouse plasma assessed as hydrolysis metabolite formation rate by LC-MS/MS analysis; format: ADME, cell-free; summary of the method: as §1
[8] = Mean residence time in CD-1 mouse at 2 mg/kg, iv administered as single bolus dose by LC-MS/MS analysis; format: ADME, organism-based; set-up: dose 2 mg/kg, route intravenous; conditions: in vivo; summary of the method: as §2
[9] = Volume of distribution at steady state in CD-1 mouse at 2 mg/kg, iv administered as single bolus dose by LC-MS/MS analysis; format: ADME, organism-based; set-up: dose 2 mg/kg, route intravenous; conditions: in vivo, read-out: Vdss; summary of the method: as §2
[10] = Fraction unbound in CD-1 mouse liver microsomes after 7 hrs by equilibrium dialysis method; format: ADME
Summary of the method: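 Equilibrium dialysis of 0.25 mg/mL mouse liver microsomes in phosphate buffer against PBS, 7 h at 37 °C, 5% CO2, test compound 0.1, 0.5 or 2 µM, triplicate; LC-MS/MS; fraction unbound = buffer/microsome concentration.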

[11] = Drug metabolism in CD-1 mouse liver microsomes assessed as hydrolysis metabolite formation rate by LC-MS/MS analysis; format: ADME; summary of the method: as §3
[12] = Fraction unbound in CD-1 mouse plasma after 7 hrs by equilibrium dialysis method; format: ADME, cell-free
Summary of the method: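 Mouse plasma pre-treated 20 min with 100 µM DFP to block hydrolysis, spiked at 0.1, 0.5 or 2 µM, equilibrium dialysis against PBS for 7 h at 37 °C, 5% CO2, triplicate; matrix-matched samples extracted with acetonitrile/IS, LC-MS/MS; fu = buffer/plasma concentration.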

[13] = AUC (0 to infinity) in CD-1 mouse at 2 mg/kg, iv administered as single bolus dose by LC-MS/MS analysis; format: ADME, organism-based; set-up: time infinity, dose 2 mg/kg, route intravenous; conditions: plasma; summary of the method: as §2

CL (Plasma [1]): 2.09 uL/min.ml
clearance [2]: 35.7 mL/min/kg
blood plasma ratio at 1 h, 1 µM [3]: 0.9
Vmax(app) [4]: 279 pmol/min/mg
Km ([4]; read-out: Km(app)): 1.9 µM
half-life at 0.83 µM [5]: 8.2 h
half-life [6]: 2.08 h
Vmax(app) (Plasma [7]): 0.305 pmol/min/mL
Km (Plasma [7]; read-out: Km(app)): 0.146 µM
MRT [8]: 2.56 h
Vd [9]: 5.47 L/kg
fraction unbound at 7 h [10]: 0.22
Vmax(app) [11]: 2.49 pmol/min/mg
Km ([11]; read-out: Km(app)): 0.053 µM
fraction unbound at 7 h [12]: 0.011
AUC(0-inf) [13]: 1.53 µM·h
Compound: CC(C)NC(=O)[C@H]1CC[C@@H](n2/c(=N/C(=O)c3cc(F)cc(Cl)c3)[nH]c3ccc(CN4CCC(C(C)(C)O)CC4)cc32)CC1
